Screens (PubChem BioAssay)
Compounds with a hit are over-represented: about 3.6% of the library has one in this group of screens.
AHR activator: activators of human aryl hydrocarbon receptor | AID 2796 | AHR-responsive luciferase reporter cells, luminescence | 320,000 compounds, 2.5% hits | P35869 | activation, % at 5 µM; in the data active = activation above about 47%;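 also: 0% = vehicle wells and 100% = reference agonist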
Target sequence (P35869 whole entry, looked up): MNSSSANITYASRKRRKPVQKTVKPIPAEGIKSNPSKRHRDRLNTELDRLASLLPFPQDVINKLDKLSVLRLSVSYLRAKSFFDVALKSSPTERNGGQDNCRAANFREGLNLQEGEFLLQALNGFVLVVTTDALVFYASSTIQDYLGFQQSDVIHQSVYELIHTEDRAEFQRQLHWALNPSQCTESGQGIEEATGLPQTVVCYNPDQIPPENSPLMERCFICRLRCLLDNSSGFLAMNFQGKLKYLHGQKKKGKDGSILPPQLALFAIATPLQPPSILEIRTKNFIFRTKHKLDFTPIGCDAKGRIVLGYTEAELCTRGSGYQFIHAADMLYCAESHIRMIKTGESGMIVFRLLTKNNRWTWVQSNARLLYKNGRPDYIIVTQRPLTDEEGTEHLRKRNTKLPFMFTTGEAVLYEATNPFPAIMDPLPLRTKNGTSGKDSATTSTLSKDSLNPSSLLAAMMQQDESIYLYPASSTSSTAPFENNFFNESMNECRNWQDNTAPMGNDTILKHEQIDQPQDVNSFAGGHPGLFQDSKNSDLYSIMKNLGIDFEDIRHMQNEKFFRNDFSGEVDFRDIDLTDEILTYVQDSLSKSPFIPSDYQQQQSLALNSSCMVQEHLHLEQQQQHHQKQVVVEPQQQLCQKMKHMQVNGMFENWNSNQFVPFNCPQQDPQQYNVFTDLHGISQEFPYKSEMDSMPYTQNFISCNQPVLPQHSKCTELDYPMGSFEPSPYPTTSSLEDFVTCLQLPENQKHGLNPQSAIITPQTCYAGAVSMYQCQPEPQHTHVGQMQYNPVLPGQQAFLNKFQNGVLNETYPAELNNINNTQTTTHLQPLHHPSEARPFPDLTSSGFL
PolyA inh: yeast polyadenylation inhibition; S. cerevisiae SKY197-pL101 polyadenylation reporter, beta-gal luminescence; efflux-impaired pdr1/pdr3 knockout yeast; score 100 = 6 SD above DMSO; activity score, % at 12 µM; 300,000 compounds, 0.02% hits;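 active = lowest replicate activity score at least 50, where 100 means six control SD above control mean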;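 also: yeast exposed to compound for 9 h at 30 °C; higher score means more reporter readthrough which indicates perturbed polyadenylation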
STAT3 activator: increases IL-6 driven STAT3 reporter signal | U3A cells, IL-6 STAT3-luciferase reporter, luminescence; 100% = signal with IL-6 EC80 alone | activation (% of control), % at 5.6 µM | 190,000 compounds, 0.91% hits;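 active = activation above the screen-wide mean of compound activation plus 3 SD, cut at about 130% in these data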;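 also: 0% = background luminescence of wells with medium and substrate only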
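Material: human U3A cells carrying STAT3-luciferase construct. Measured by: reporter luminescence signal. Timing: compound 1 h, then IL-6 6 h at 37 °C.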
Hsp70 activator: Hsp70 transcriptional activation, primary screen | HeLa Hsp70 promoter luciferase reporter, luminescence; scaled: vehicle 0, proteasome-inhibitor control 100% | AID 1203 | 200,000 compounds, 0.04% hits | activation, % at 10 µM;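 active = activation above the mean across all tested compounds plus 3 SD, cutoff set per campaign, cut at about 5.5% in these data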;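 also: 100% = MG132 at 30 µM as the positive control and 0% = DMSO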
PERK inhibitor: blocks human PERK kinase; CHO PERK-DD fusion, SEAP luminescence translation reporter; inhibition, % at 5.6 µM; 220,000 compounds, 0.17% hits; AID 1416;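 active = inhibition above the mean inhibition of all tested compounds plus 3 SD, set separately per screening campaign, cut at about 2.9% in these data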;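 also: PERK kinase domain activated by AP20187 dimerizer at 100 nM; 0% = DMSO with dimerizer and 100% = rapamycin at 8.4 µM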
HSF1 inhib: HSF1 inhibition; 300,000 compounds, 0.77% hits; activity change, negative = inhibition, % at 7.5 µM (by protocol); NIH3T3-HGL HSE-luciferase, MG132-induced, luminescence 8 h; hits give low values; AID 2098;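 active = more than half of replicate wells show activity change below -50%, luminescence cut by over half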;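 also: luciferase reports HSF-1 transcriptional activity via heat shock element; 0% = median of DMSO wells and -100% = zero luminescence signal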
The depositor's hits bear a star; ? = inconclusive; . = no result shown.

SMILES	AHR activator	PolyA inh	STAT3 activator	Hsp70 activator	PERK inhibitor	HSF1 inhib
N/C(=N\OC(=O)c1ccccc1Cl)c1cccc([N+](=O)[O-])c1	17	8	.	.	.	24
N#Cc1ccccc1NC(=O)CN1C(=O)NC(Cc2c[nH]c3ccccc23)C1=O (stereo unspecified)	78*	.	.	.	.	.
CCN(C(=O)COC(=O)c1ccc[nH]c1=O)c1cccc2ccccc12	-2	.	.	.	.	.
CCN(CC)Cc1ccccc1CNC(=O)c1cccc(S(=O)(=O)Nc2ccc3c(c2)OCO3)c1	11	.	.	.	.	.
O=C(CN1CCN(CC(=O)Nc2cccc(F)c2)CC1)Nc1ccc(-c2ccccc2)cc1	-2	-15	.	.	.	1
Cc1cc(C(=O)COC(=O)c2cccnc2Cl)c(C)n1CC1CCCO1 (stereo unspecified)	-1	12	25	0	0	-77*
Cc1cccc(Cl)c1OCCCCn1ccnc1	57*	4	95	0	1	-7
CN(C)c1ccc(NC(=O)c2sc(SCC(=O)Nc3nccs3)nc2N)cc1	78*	8	106	0	0	17
COc1cc(OC)c(NC(=O)c2ccc(F)cc2)cc1Cl	2	-8	89	0	1	-4
Cc1ccccc1N1C(=O)c2cc(S(N)(=O)=O)c(Cl)cc2NC1C (stereo unspecified)	-1	.	.	.	.	.
Nc1c(C(=O)N/N=C/c2cccnc2)cnn1-c1ccccc1	51*	6	110	0	0	-1
Cn1ncc2c(Nc3ccc(Cl)c(Cl)c3)ncnc21	5	?	.	.	.	-4
Nc1ccccc1SCc1ccccc1Cl	67*	-24	.	.	1	-4
CCOc1ccccc1Nc1nc(-c2sc(NC(=O)c3cccc(Cl)c3)nc2C)cs1	64*	-7	105	0	1	16
COc1cc(NC(=O)CCCNC(=O)Cn2cnc3sc(C)c(C)c3c2=O)cc(OC)c1OC	-1	-24	.	.	.	-9
CCOc1ccc(S(=O)(=O)N2CCN(S(=O)(=O)c3ccc(C(C)=O)cc3)CC2)cc1	1	1	.	.	.	5
CCN(CC)C(=O)CSc1nc2ncc(Br)cc2[nH]1	63*	6	98	0	-1	-6
COc1ccc(OC)c(NC(=O)CSc2nc3ccccc3cc2Cc2ccccc2)c1	1	10	109	0	2.9*	-54*
CN(C)n1cnc2ccsc2c1=O	0	3	99	0	2	-4
OC(c1ccccc1)(c1ccccc1)c1ccn[nH]1	0	17	.	.	.	-1
COc1ccc(CNC[C@H]2O[C@@H](n3cnc4c(N)ncnc43)[C@H](O)[C@@H]2O)cc1OC	1	.	.	.	.	.
Cc1ccc(-c2csc3ncnc(Nc4ccc(N5CCOCC5)cc4)c23)cc1	78*	-9	97	0	0	0
C/C(O)=C(/C=Nc1ccccc1)C(=O)Nc1ccccc1	48*	2	112	0	-1	-3
COc1ccc(NC(=O)c2cnc(SC)nc2C)c(OC)c1	35	12	.	.	.	-9
COc1cc(OC)cc(C(=O)N2CCN(S(C)(=O)=O)CC2)c1	-1	-6	96	0	1	-82*
SMILES	AHR activator	PolyA inh	STAT3 activator	Hsp70 activator	PERK inhibitor	HSF1 inhib
Cc1ccc2nc(NC(=O)CSCC(=O)OCC(=O)c3ccccc3)sc2c1	-4	2	58	-1	1	-67*
O=C(Nc1ccc(Cl)c([N+](=O)[O-])c1)c1ccco1	-3	-6	.	.	.	2
CC1Cc2cc(S(=O)(=O)N3CCN(c4ccccc4F)CC3)ccc2N1C(=O)C1CC1 (stereo unspecified)	1	-25	.	.	.	0
Nc1c(-c2ccc(Cl)cc2)cnn1-c1cc(C(F)(F)F)cc(C(F)(F)F)c1	1	-3	.	.	0	-5
Cc1ccc(Nc2nc3ccccc3n3nnnc23)cc1	52*	-23	126	0	0	-13
Cc1ccc(C(=O)NC(=S)Nc2ccccc2N2CCCC2)cc1[N+](=O)[O-]	39	3	134*	0	0	-7
Cc1ccc(S(=O)(=O)N(C)c2ccc(OCC(=O)Nc3nc4c(ccc5ccccc54)s3)cc2)cc1	47*	3	103	0	0	-4
C=CCn1c(C)cc(C(=O)COC(=O)CNC(=O)c2ccccc2)c1C	-2	3	62	0	0	-82*
CCOC(=O)c1c(C)[nH]c(C2=NNC(=Nc3cccc(Cl)c3)SC2)c1C	120*	-6	92	0	-1	-75*
COc1cccc(-c2nc(NC(C)C)c3ccccc3n2)c1O	27	-12	134*	0	0	-3
Cc1ccc(-n2nc(C)c(/C=N/NC(=O)c3cccnc3)c2Cl)cc1	47*	-4	98	0	-1	4
CN(C)C(=O)N1CCC(C(=O)NCc2ccc(F)cc2Cl)CC1	-4	17	104	0	0	-69*
C/C=C/c1ccc(OCC(=O)Nc2ccc(OC)c(OC)c2)c(OC)c1	1	-14	90	0	1	-69*
Cc1ccc(NC(=O)N2CCCC2C(=O)NCC2CCCCC2)cc1 (stereo unspecified)	0	15	.	.	.	-89*
COc1cc(C(=O)OCCN2CCOCC2)ccc1O	6	16	94	0	1	-6
Cc1cccc(NC(=O)c2cnc3sccn3c2=O)c1	68*	6	.	0	0	12
COc1ccc(NC(=O)c2cc(CN3C(=O)c4ccccc4C3=O)ccc2OC)cn1	-18	-18	92	0	0	-67*
Cc1nc2ccccn2c1C(=O)NN=C1C2CC3CC(C2)CC1C3	48*	9	106	0	0	8
CCOC(=O)N1CCC(NCc2c(C(=O)N(C)Cc3ccccc3)nc3ccccn23)CC1	1	-9	104	0	0	4
C=CCOc1ccc(Br)cc1CNCC	0	-8	101	0	-1	-4
Cc1noc(C)c1C(=O)N1CCC(C(=O)c2ccccc2)CC1	-3	-3	.	.	1	-62*
CCOc1ccc(CN(C)C(=O)CNC(=O)C2CCCCC2)cc1OC	-1	-1	.	.	.	-4
CCCN(CC(=O)Nc1ccc(F)c(F)c1F)C(=O)C1=COCCO1	1	17	.	.	.	0
CCC(C)c1ccccc1NC(=O)c1[nH]c(C)c(C(C)=O)c1C (stereo unspecified)	29	9	.	.	.	-5
Cc1[nH]n(-c2ccccc2)c(=O)c1/C=N/O	0	6	103	0	0	.
Cn1c(NC(=O)/C=C\c2ccccc2)cc(=O)n(C)c1=O	50*	5	108	0	1	2
CCN=c1scc(C)n1/N=C/c1cc(Br)c(O)c(OC)c1	49*	-2	99	0	1	-13
NC(=O)c1ccccc1OCC(=O)N1CCc2ccccc2C1	-2	-3	.	.	.	-1
Cc1ccc(N2C(=O)Nc3ccc(Br)cc3C2(O)C(=O)NCCN(C)C)cc1C (stereo unspecified)	0	1	.	.	.	-10
COc1cc2c(cc1OC)/C(=C/C(=O)c1ccc(C)cc1)NCC2	.	4	.	.	.	-80*
